Test results as given in ChEMBL document CHEMBL3352416, “Discovery of carbohybrid-based 2-aminopyrimidine analogues as a new class of rapid-acting antimalarial agents using image-based cytological profiling assay” (J Med Chem, 2014).
pEC50: −log10 of the molar value. Calls of active or inactive are those of the source. The rule behind the calls is not given here.

Experiments:
[1] = AUC in Sprague-Dawley rat at 1 mg/kg, ip; type: ADME, organism-based; parameters: dose 1 mg/kg, route intraperitoneal; settings: plasma
[2] = Half life in Sprague-Dawley rat at 5 mg/kg, ip; type: ADME, organism-based; parameters: dose 5 mg/kg, route intraperitoneal; settings: in vivo
Plasmodium falciparum [3] = test: Antimalarial activity against Plasmodium falciparum W2 by automated image mining based cytological profiling assay; type: functional, organism-based
How it was run: (§1)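 Parasite cultures in 384-well format, read by automated imaging. Infected erythrocytes detected by DAPI nuclear staining against WGA-AlexaFluor 488 host-cell stain, and viability by Mitotracker Red CMXRos. Total culture parasitaemia quantified. EC50 given as mean±SD of two independent experiments, each in duplicate.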

[4] = Tmax in Sprague-Dawley rat at 5 mg/kg, ip; type: ADME, organism-based; parameters: dose 5 mg/kg, route intraperitoneal; settings: in vivo
Plasmodium falciparum [5] = test: Antimalarial activity against Plasmodium falciparum HB3 by automated image mining based cytological profiling assay; type: functional; how it was run: as §1
Plasmodium chabaudi [6] = test: Antimalarial activity against Plasmodium chabaudi infected in BALB/c mouse assessed as reduction in accumulation of ring-stage parasites level at 3 to 30 mg/kg, ip treated on day 1 to day 3 post-infection measured on day 4 post-infection by Giemsa staining based light microscopy; type: functional, organism-based
How it was run: (§2)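 Groups of five BALB/c mice infected i.p. with 2 × 10^7 P. chabaudi-parasitized erythrocytes. Day 1 pre-treatment parasitaemia read from tail-blood thin smears, then i.p. dosing at 0.03, 0.3, 3, 10 or 30 mg/kg, repeated for two more days. Day 4 parasitaemia scored by light microscopy of Giemsa-stained thin smears; dose-response evaluated by probit analysis.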

[7] = Half life in Sprague-Dawley rat at 1 mg/kg, ip; type: ADME, organism-based; parameters: dose 1 mg/kg, route intraperitoneal; settings: in vivo
[8] = Selectivity index, ratio of CC50 for human HepG2 cells to EC50 for Plasmodium falciparum; type: toxicity, cell-based; settings: read-out: Ratio CC50/EC50
How it was run: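 Ratio of HepG2 CC50 (resazurin assay) to the highest EC50 among P. falciparum K1, HB3 and W2. Parasite EC50 values are means of two independent experiments, each run in duplicate.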

Plasmodium falciparum [9] = test: Antimalarial activity against tightly synchronized Plasmodium falciparum K1 assessed as parasite stage accumulation index at schizonts stages at 10 uM treated at 6 to 30 hrs post-invasion by automated image mining based cytological profiling assay; type: functional, organism-based
Plasmodium falciparum [10] = test: Antimalarial activity against tightly synchronized Plasmodium falciparum K1 assessed as parasite stage accumulation index at late ring stages at 10 uM treated at 6 to 30 hrs post-invasion by automated image mining based cytological profiling assay; type: functional, organism-based
[11] = Tmax in Sprague-Dawley rat at 1 mg/kg, ip; type: ADME, organism-based; parameters: dose 1 mg/kg, route intraperitoneal; settings: in vivo
[12] = AUC in Sprague-Dawley rat at 5 mg/kg, ip; type: ADME, organism-based; parameters: dose 5 mg/kg, route intraperitoneal; settings: plasma
[13] = Cmax in Sprague-Dawley rat at 5 mg/kg, ip; type: ADME, organism-based; parameters: dose 5 mg/kg, route intraperitoneal; settings: in vivo
Plasmodium falciparum [14] = test: Antimalarial activity against Plasmodium falciparum K1 by automated image mining based cytological profiling assay; type: functional, organism-based; how it was run: as §1
[15] = Cmax in Sprague-Dawley rat at 1 mg/kg, ip; type: ADME, organism-based; parameters: dose 1 mg/kg, route intraperitoneal; settings: in vivo
[16] = Stability in mouse liver microsomes assessed as remaining compound level at 1 uM incubated for 5 mins in presence of NADPH measured after 30 mins by LC/MS/MS method; type: ADME; settings: read-out: Stability
How it was run: (§3)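 Percent parent compound remaining after 30 min incubation with liver microsomes; n = 3.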

Plasmodium falciparum [17] = test: Antimalarial activity against tightly synchronized Plasmodium falciparum K1 assessed as parasite stage accumulation index at early ring stages at 10 uM treated at 6 to 30 hrs post-invasion by automated image mining based cytological profiling assay; type: functional, organism-based
Plasmodium falciparum [18] = test: Antimalarial activity against tightly synchronized Plasmodium falciparum K1 assessed as parasite stage accumulation index at trophozoites stages at 10 uM treated at 6 to 30 hrs post-invasion by automated image mining based cytological profiling assay; type: functional, organism-based
[19] = Stability in human liver microsomes assessed as remaining compound level at 1 uM incubated for 5 mins in presence of NADPH measured after 30 mins by LC/MS/MS method; type: ADME; settings: read-out: Stability; how it was run: as §3
Plasmodium chabaudi [20] = test: Antimalarial activity against Plasmodium chabaudi infected in BALB/c mouse assessed as reduction in parasitaemia level treated intraperitoneally on day 1 to day 3 post-infection measured on day 4 post-infection by Giemsa staining based light microscopy; type: functional; how it was run: as §2
Plasmodium chabaudi [21] = test: Antimalarial activity against Plasmodium chabaudi infected in BALB/c mouse assessed as reduction in blood parasitaemia level at 3 to 30 mg/kg, ip treated on day 1 to day 3 post-infection measured on day 4 post-infection by Giemsa staining based light microscopy; type: functional, organism-based; how it was run: as §2

## COc1ccc(CO[C@@H]([C@H](COC(c2ccccc2)(c2ccccc2)c2ccccc2)N=[N+]=[N-])[C@H](OCc2ccc(OC)cc2)c2cnc(N(C)C)nc2)cc1
[1]
  AUC: 8200 ng·h/mL
[2]
  half-life: 5.78 h
Plasmodium falciparum [3]
  pEC50: 7.10
[4]
  Tmax: 4 h
Plasmodium falciparum [5]
  pEC50: 7.10
Plasmodium chabaudi [6]
  inhibition: Active
[7]
  half-life: 6.36 h
[8]
  selectivity ratio: > 1000
Plasmodium falciparum [9]
  Activity: Active
Plasmodium falciparum [10]
  Activity: Active
[11]
  Tmax: 3.4 h
[12]
  AUC: 26600 ng·h/mL
[13]
  Cmax: 3070 ng/mL
Plasmodium falciparum [14]
  pEC50: 7.04
[15]
  Cmax: 1030 ng/mL
[16]
  remaining at 0.5 h, 1 µM: 81.6%
Plasmodium falciparum [17]
  Activity: Active
Plasmodium falciparum [18]
  Activity: Active
[19]
  remaining at 30 min, 1 µM: 89%
Plasmodium chabaudi [20]
  inhibition: Dose dependent effect
Plasmodium chabaudi [20]; ip
  ED50: 0.12 mg/kg
Plasmodium chabaudi [21]
  inhibition: Active
